These results are taken from ChEMBL document CHEMBL1147345, “Appenolides A-C: three new antifungal furanones from the coprophilous fungus Podospora appendiculata” (1993).

Holding throughout (assay type): functional
One experiment deals with Candida albicans. As to the kind of experiment: Antifungal activity against Candida albicans ATCC 14053 at 150 ug/disk by standard disk assay. The note with it: read-out: IZ. In a few lines:
(§1)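 Standard disc assay with 150 µg of compound loaded per disc. Activity is read as the zone of inhibition around the disc, in mm.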

The subject of a further experiment is Bacillus subtilis. Briefly: Antibacterial activity against Bacillus subtilis ATCC 6051 at 150 ug/disk by standard disk assay. The note with it: for zone of inhibition at 150 µg/disc: read-out: IZ. In a few lines: as §1
The test system of another experiment is Sordaria fimicola. Briefly: Antifungal activity against Sordaria fimicola NRRL 6459 assessed as reduction in radial growth rate at 150 ug/disk by centerpoint inoculation disk assay.
The test system of the next experiment is Ascobolus stercorarius. Briefly: Antifungal activity against Ascobolus furfuraceus NRRL 6460 assessed as reduction in radial growth rate at 50 ug/disk by centerpoint inoculation disk assay.

Active and inactive are the calls of the source. No cut-off for these calls is given here.

Consider `CC1=C(/C=C/CCCCCC(C)O)COC1=O` (configuration not stated) [APPENOLIDE B], for which the zone of inhibition at 150 µg/disc worked out at 12 mm in the experiment with Candida albicans and 8 mm in the experiment on Bacillus subtilis. In addition, the outcome in the experiment on Sordaria fimicola and with Ascobolus stercorarius was Active.

As to `CC(=O)CCCCC/C=C/C1=C(C)C(=O)OC1` [APPENOLIDE A], the zone of inhibition at 150 µg/disc in the experiment with Candida albicans amounted to 12 mm. For the same compound, the outcome in the experiment on Bacillus subtilis was inactive. Also, the Activity in the experiment with Sordaria fimicola is given as 54%; with Ascobolus stercorarius it was 26%.

Consider `CCC(O)CCCC/C=C/C1=C(C)C(=O)OC1` (configuration not stated) [APPENOLIDE C], for which the zone of inhibition at 150 µg/disc in the experiment with Candida albicans was determined as 12 mm; in the experiment on Bacillus subtilis it was 8 mm. Moreover, the result in the experiment on Sordaria fimicola and with Ascobolus stercorarius was Active.
